Screening results deposited in PubChem BioAssay by several laboratories.
A selection: hits, their analogues and other compounds. The true share with any hit is near 3.2%.
JMJD2C inh = human JMJD2C demethylase inhibition | Q9H3R0 | GST-JMJD2C(1-420) H3K9me3 demethylation, DELFIA europium | inhibition, % at 2.35 µM | actives 0.069% (n = 330,000) | AID 2099;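 active means more than half of a compound's replicate wells show inhibition beyond 50%, single wells judged on their own value; inconclusive means some, but no more than half, of replicates pass 50% inhibition; inactive means no replicate passes 50% inhibition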;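 further: signal counts dimethyl H3K9 product captured on neutravidin plate; 0% = median of DMSO wells and 100% = 0.3 times that DMSO median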
Target sequence (Q9H3R0 1-420 limits assumed): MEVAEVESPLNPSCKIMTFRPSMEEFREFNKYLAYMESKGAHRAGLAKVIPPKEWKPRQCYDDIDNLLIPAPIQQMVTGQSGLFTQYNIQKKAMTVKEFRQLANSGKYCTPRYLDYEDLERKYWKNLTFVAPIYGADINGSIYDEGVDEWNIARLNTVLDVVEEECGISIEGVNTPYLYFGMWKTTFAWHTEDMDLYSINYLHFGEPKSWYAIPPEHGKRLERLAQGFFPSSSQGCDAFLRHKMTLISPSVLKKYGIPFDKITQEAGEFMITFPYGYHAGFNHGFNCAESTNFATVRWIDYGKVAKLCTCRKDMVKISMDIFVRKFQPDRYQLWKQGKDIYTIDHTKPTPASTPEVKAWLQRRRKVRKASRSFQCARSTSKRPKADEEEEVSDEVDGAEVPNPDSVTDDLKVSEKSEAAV
NR2E3 ag-1 = agonists of human nuclear receptor NR2E3 | Q9Y5X4 | GST-NR2E3/biotin-RetCOR TR-FRET, 1536-well | inhibition of corepressor binding, % at 4.78 µM | actives 0.12% (n = 320,000);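 active means percent inhibition above the cutoff of mean plus 3 SD of all tested compounds, set per screening campaign, cut at about 20% in these data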;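 further: 0% = DMSO wells and 100% = biotin wells as full block of FRET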
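Format: 1536-well format; test system: GST-NR2E3 and biotin-RetCOR proteins; read-out basis: percent inhibition of TR-FRET ratio; timing: 5 h incubation at 4 °C; detection: time-resolved FRET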
SMARCA2 activ = activators of SMARCA2 function. activation, % at 9.1 µM. MG213 cells, MMTV-luciferase reporter, dexamethasone, overnight. actives 1% (n = 370,000). AID 652017; in the data active means activation above about 7.8%;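 further: 0% = vehicle wells and 100% = reference activator wells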
NR2E3 ag-2 = human photoreceptor-specific nuclear receptor agonism | CHO-S Gal4-NCOR/VP16-NR2E3 two-hybrid, luciferase | inhibition of corepressor binding, % at 3.98 µM | actives 0.35% (n = 360,000);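 active means inhibition above the mean of all tested compounds plus 3 SD, cut at about 70% in these data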;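 further: 0% = DMSO with NR2E3 transfected cells and 100% = cells lacking NR2E3 construct; higher means lower luciferase signal from less NR2E3 corepressor binding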
DAX1 inh-1 = DAX1 (NR0B1) inhibition, primary screen; AID 652010; inhibition, % at 6.8 µM; actives 1.1% (n = 370,000); HEK293T StAR-luciferase reporter, SF-1/DAX-1 repression relief;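 active means inhibition above the mean over all tested compounds plus 3 SD, cut at about 3.6% in these data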;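 further: 0% = DAX-1 cells with DMSO and 100% = cells lacking DAX-1 with DMSO; higher inhibition means more luminescence from relief of DAX-1 repression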
DAX1 inh-2 = NR0B1 (DAX1) inhibition. P51843. HEK293 Gal4-DAX1 luciferase reporter, luminescence. inhibition, % at 6.75 µM. actives 0.99% (n = 340,000). AID 504766;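 active means inhibition above the mean over all tested compounds plus 3 SD, cut at about 4.2% in these data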;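 further: 0% = DAX1-transfected cells with DMSO and 100% = empty-vector control cells with DMSO; inhibition shows as a rise in luminescence from relieved DAX1 repression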
Target sequence (P51843 207-470 limits assumed): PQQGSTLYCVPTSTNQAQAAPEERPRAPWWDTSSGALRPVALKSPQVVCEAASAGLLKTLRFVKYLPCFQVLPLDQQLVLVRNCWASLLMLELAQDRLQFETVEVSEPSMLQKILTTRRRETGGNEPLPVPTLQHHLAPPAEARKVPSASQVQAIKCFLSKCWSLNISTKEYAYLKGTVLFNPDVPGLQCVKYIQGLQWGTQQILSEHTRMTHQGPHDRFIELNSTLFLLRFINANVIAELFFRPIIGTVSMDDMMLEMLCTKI
DAX1 inh confirm = confirmation of human DAX1 (NR0B1) inhibitors | actives 87% (n = 2,400) | HEK293T StAR-promoter luciferase reporter, SF-1/DAX-1 repression | inhibition, % at 6.8 µM | shares compounds with DAX1 inh-1;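 active means inhibition above the average of every tested compound plus 3 SD, cut at about 3.8% in these data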;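 further: 0% = DAX-1 cells with DMSO and 100% = no DAX-1 control cells with DMSO; active compounds raise luminescence by relieving repression of the StAR reporter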
SF1 mutant ctr = counter-screen for DAX1 inhibitors: nonselective inhibitors with SF-1 AF2 mutant; actives 78% (n = 2,400); AID 652136; inhibition, % at 6.8 µM; HEK293 StAR-luciferase, luminescence; shares compounds with DAX1 inh-1;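 active means inhibition above the mean of all tested compounds plus 3 SD, cut at about 3% in these data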;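 further: 0% = DAX-1 transfected cells with DMSO and 100% = cells without DAX-1 with DMSO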
* hit, by the source's call; ? = inconclusive; . = no result shown; + = active, no number.

SMILES	JMJD2C inh	NR2E3 ag-1	SMARCA2 activ	NR2E3 ag-2	DAX1 inh-1	DAX1 inh-2	DAX1 inh confirm	SF1 mutant ctr
COc1cccc(-c2nc(CSCC(=O)N3CCc4ccccc43)c(C)o2)c1	0.6	-5.2	2.9	10.7	0.1	2.6	.	.
O=C(CCS(=O)(=O)c1ccccc1)N(CCCN1CCOCC1)c1nc2ccc(F)cc2s1	-11.8	-2.8	1.9	-58.7	6.7*	0.2	5.5*	2.2
O=C(NCCSc1ccccn1)c1ccc(Cl)cc1Cl	0.7	-0.2	5.8	-161.9	7.3*	1.3	10.6*	6.6*
CCN(C(=O)CN1CCN(c2nc(-c3ccccc3)cs2)CC1)c1ccccc1C	.	.	-6.2	.	-1.9	.	.	.
O=C(CN1CCN(c2nc(-c3ccccc3)cs2)CC1)Nc1ccc(F)cc1F	.	.	-2.7	.	-1.3	.	.	.
c1csc(-c2nnc(-c3ccc(N4CCOCC4)cc3)o2)c1	10.3	4.1	2.8	-149.2	5.1*	-0.9	14.2*	6.2*
O=C(CCCCCCC(=O)Nc1ccccc1)NO	-7.3	0.9	-1.5	-2.9	32.6*	12.7*	+	-5.5
Cc1csc(NC(=O)c2ccc(C)c([N+](=O)[O-])c2)n1	-3.4	5.0	1.4	-179.0	5.9*	-0.8	7.7*	4.7*
COc1ccc(/C=C2\Sc3ccc(C(=O)NCCCN4CCCC4)cc3N(C)C2=O)cc1OC	-0.6	3.9	4.0	21.1	4.6*	0.5	6.0*	0.0
CCOc1ccccc1N1CCN(C(=S)NCc2ccccc2)CC1	3.3	3.9	-0.2	5.9	-0.5	0.9	.	.
Nc1nn2cc(-c3ccccc3)nc2c2ccccc12	-0.3	-9.5	2.5	-163.1	11.0*	2.1	18.7*	10.1*
CC(=O)c1sc(NC(=O)c2ccc3c(c2)OCO3)nc1C	2.2	10.1	3.6	-151.2	9.4*	2.3	9.5*	6.5*
Cn1ccsc1=NC(=O)c1ccc(Cl)cc1	-13.4	-0.2	5.1	-101.5	4.6*	1.5	8.9*	7.7*
CCn1ncc(/C=C/C(=O)c2ccccc2)c1C	-0.8	-2.0	6.3	-37.1	1.3	2.7	.	.
Cc1cc(C)nc(NC(=O)c2ccc(C)c([N+](=O)[O-])c2)n1	-12.7	0.8	-0.3	-23.3	-0.4	-0.6	.	.
O=C(COc1ccc(Cl)cc1Cl)Nc1ccc(Cl)cn1	-6.2	4.0	4.8	-41.5	6.2*	0.6	8.3*	3.5*
Cc1cc(/C=C(\C#N)c2nc3ccccc3[nH]2)c(C)n1C	-7.1	-3.7	-1.1	-121.2	1.6	-0.2	.	.
O=C(N=c1nc2ccccn2s1)c1ccccc1	9.6	3.9	0.8	-97.1	5.2*	3.0	11.2*	2.7
COc1ccc2nc(N3CCOCC3)cc(C)c2c1	1.9	0.1	4.6	-102.7	5.8*	1.8	12.2*	6.3*
CCCCCCCCN1C(=O)[C@@H](CC(=O)NCc2cccc3ccccc23)C[C@@]2(C(=O)OC)C1=C[C@H](C(C)(C)C)O[C@@H]2C	.	.	-2.1	.	0.7	.	.	.
O=C(CCN1C(=O)NC2(CCCC2)C1=O)Nc1ccc(-c2nc3ccccc3s2)cc1	.	-0.9	1.4	-121.7	5.8*	-1.0	12.8*	5.8*
COc1ccccc1OCCNC(=O)c1ccc2c(c1)OCCO2	6.0	-0.3	2.3	-146.4	7.8*	0.9	8.9*	6.0*
COC(=O)c1ccc(NC(=S)Nc2ccccc2)cc1	2.7	4.6	1.6	-3.6	0.2	0.5	.	.
CCOc1ccc(-n2c(SCC(=O)Nc3ccc(S(=O)(=O)Nc4nccs4)cc3)nnc2-c2ccccc2)cc1	.	.	3.6	.	-1.2	.	.	.
CCOc1ccc(NC(=O)NC2CCCCCCC2)cc1	-4.2	.	1.4	-131.7	9.8*	3.3	9.0*	4.0*
SMILES	JMJD2C inh	NR2E3 ag-1	SMARCA2 activ	NR2E3 ag-2	DAX1 inh-1	DAX1 inh-2	DAX1 inh confirm	SF1 mutant ctr
O=C(Nc1ccc(Cl)cn1)Nc1ccc(Cl)cn1	-0.3	1.1	-1.3	0.6	-0.6	-0.1	.	.
O=C(NCc1ccco1)C1CCCN(S(=O)(=O)c2ccc([N+](=O)[O-])cc2)C1 (stereo not drawn)	.	.	3.0	.	-0.3	.	.	.
Cc1cc(NC(=O)c2nn(C)c(C)c2[N+](=O)[O-])no1	6.1	5.7	1.3	4.5	-0.2	0.5	.	.
CN(Cc1ccccc1)C(=O)OCc1cn(Cc2c(F)cccc2F)nn1	.	.	-2.0	.	0.3	.	.	.
CC(C)C(=O)Oc1ccc(CO)cc1[C@H](CCN(C(C)C)C(C)C)c1ccccc1	.	.	-2.2	.	-0.1	.	.	.
Cc1ccc2nc(-c3ccc(NC(=O)CSc4nc(N)cc(=O)[nH]4)cc3)sc2c1	4.4	-0.1	6.3	-140.6	4.8*	4.5*	7.3*	4.0*
CCCCN1C(=O)N2Cc3cc(OC)ccc3C2CS1(=O)=O (stereo not drawn)	.	.	3.5	.	1.4	.	.	.
O=S1(=O)c2c(cccc2N2CCC[C@@H]2CO)O[C@H]2CCN1C2	.	.	-1.7	.	0.8	.	.	.
CCCN(CC(=O)Nc1cccc(Br)c1)CC(=O)Nc1ccc(F)c(F)c1F	2.6	0.4	-4.4	15.3	-0.9	-0.7	.	.
C[C@@H]1CNCCN1c1ccc(N2CCN(Cc3ccccc3)[C@@H](C)C2)c(C#N)c1	.	.	0.6	.	-1.9	.	.	.
CC[C@]12c3[nH]c4cc(-c5ccco5)ccc4c3CCN1C(=O)[C@@H](CC(=O)NC(C)(C)C)C[C@@H]2C(=O)N1CCN(C(=O)c2ccco2)CC1	.	.	2.7	3.6	-0.4	-0.9	.	.
Cc1ccc(NC(=O)CN2CCN(c3nc(-c4ccccc4)cs3)CC2)cc1C	.	.	4.6	.	-0.2	.	.	.
Cc1ncc(C(=O)Nc2ccccc2)[nH]1	.	.	7.6	-66.9	4.7*	2.8	11.1*	6.9*
CN(C)S(=O)(=O)c1ccc(C(=O)NCC2(N3CCCCC3)CCCCC2)cc1	-9.6	0.0	1.6	2.1	6.0*	0.8	8.5*	3.3*
Cn1c(-c2ccccc2)c(/C=N/NC(=O)c2ccc(O)cc2)c2ccccc21	5.0	5.0	1.7	-18.4	4.5*	8.7*	12.0*	7.6*
CCc1ccc(NC(=O)C(=S)NC2CCCCC2)cc1	-3.7	2.8	4.5	-23.9	1.1	2.0	.	.
O=C(NN=C1C2CC3CC(C2)CC1C3)c1cccs1	?	-1.1	3.1	-141.9	7.4*	3.0	2.5	1.4
CC(C)(C)c1ccc(C(=O)NNC(=O)c2ccc(Cl)cc2)cc1	-0.9	0.1	-3.3	5.1	-0.6	-1.3	.	.
CC(=O)c1ccc(NC(=O)c2cnn3ccccc23)cc1	-7.5	2.2	1.7	-73.8	5.8*	-2.8	5.3*	2.0
Clc1ccc([C@H]2OC[C@@]3(CNCC4CC4)CS[C@H](c4ccc(Cl)cc4)N23)cc1	.	.	-3.6	.	0.7	.	.	.
COc1ccc(S(=O)(=O)N2CCOCC2)cc1NC(=O)CSc1ccccc1	9.9	3.4	1.0	-4.5	-0.4	0.4	.	.
